Test results published in ChEMBL document CHEMBL1129660, “Studies on 6-aminoquinolones: synthesis and antibacterial evaluation of 6-amino-8-methylquinolones” (J Med Chem, 1996).
In brackets after ≈: the same amount, converted by molar mass.

Experiments:
Assay type in all cases: functional
[1] = tested on: Staphylococcus epidermidis; assay: Antibacterial activity tested against Staphylococcus epidermidis HCF Berset C
Method in brief: (§1)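 MICs (µg/mL) determined by conventional agar dilution against a panel of eight Gram-negative and five Gram-positive reference strains.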

[2] = tested on: Escherichia coli; assay: Antibacterial activity tested against Escherichia coli ATCC 8739; method in brief: as §1
[3] = tested on: Bacteria; assay: Geometric mean of antibacterial activity (Gram +ve bacteria) of the compound
Method in brief: (§2)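 Geometric means calculated from agar-dilution MICs (µg/mL), taken separately across the five Gram-positive and the eight Gram-negative panel strains.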

[4] = tested on: Enterococcus faecalis; assay: Antibacterial activity tested against Streptococcus faecalis LEP Br; method in brief: as §1
[5] = tested on: Staphylococcus aureus; assay: Antibacterial activity against Staphylococcus aureus MPR 5; method in brief: as §1
[6] = tested on: Enterobacter cloacae; assay: Antibacterial activity tested against Enterobacter cloacae OMNFI 174
[7] = tested on: Pseudomonas aeruginosa; assay: Antibacterial activity tested against P. ae (Pseudomonas aeruginosa) ATCC 9027; method in brief: as §1
[8] = tested on: Escherichia coli; assay: Antibacterial activity tested against Escherichia coli ISF 432; method in brief: as §1
[9] = tested on: Staphylococcus epidermidis; assay: Antibacterial activity tested against Staphylococcus epidermidis CPHL A2; method in brief: as §1
[10] = tested on: Klebsiella pneumoniae; assay: Antibacterial activity tested against Klebsiella pneumoniae (Klebsiella pneumoniae) ATCC 10031; method in brief: as §1
[11] = tested on: Staphylococcus aureus; assay: Antibacterial activity against Staphylococcus aureus ATCC 6538; method in brief: as §1
[12] = tested on: Proteus vulgaris; assay: Antibacterial activity tested against Proteus vulgaris CNUR 5; method in brief: as §1
[13] = Geometric mean of antibacterial activity (Gram -ve bacteria) of the compound; method in brief: as §2
[14] = tested on: Shigella; assay: Antibacterial activity tested against Shigella enteritidis; method in brief: as §1
[15] = tested on: Providencia stuartii; assay: Antibacterial activity tested against Providencia stuartii CNUR 5; method in brief: as §1
[16] = tested on: Escherichia coli; assay: Inhibitory activity against gyrase supercoiling activity from Escherichia coli
Method in brief: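 Inhibition of DNA gyrase supercoiling activity, by a previously described protocol with slight modifications. IC50 derived by densitometric quantification of the supercoiled DNA peak in an agarose gel.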

Compound	MIC [1]	MIC [2]	MIC [4]	MIC [5]	MIC [6]	MIC [8]	MIC [9]	MIC [10]	MIC [11]	MIC [12]	MIC [14]	MIC [15]	IC50 [16]	Geometric mean [3]	MIC [7]	Geometric mean [13]
COc1ccc(-n2cc(C(=O)O)c(=O)c3cc(N)c(N4CCN(C)CC4)c(C)c32)cc1	64 µg/mL (≈ 151 µM)	> 128 µg/mL	128 µg/mL (≈ 303 µM)	64 µg/mL (≈ 151 µM)	> 128 µg/mL	16 µg/mL (≈ 37.9 µM)	128 µg/mL (≈ 303 µM)	16 µg/mL (≈ 37.9 µM)	64 µg/mL (≈ 151 µM)	128 µg/mL (≈ 303 µM)	> 128 µg/mL	128 µg/mL (≈ 303 µM)	–	84.45	> 128 µg/mL	76.109
Cc1c(N2CCC3CCCCC3C2)c(N)cc2c(=O)c(C(=O)O)cn(C3CC3)c12 (stereo unspecified)	0.125 µg/mL (≈ 0.316 µM)	4 µg/mL (≈ 10.1 µM)	2 µg/mL (≈ 5.06 µM)	0.06 µg/mL (≈ 0.152 µM)	4 µg/mL (≈ 10.1 µM)	4 µg/mL (≈ 10.1 µM)	0.25 µg/mL (≈ 0.632 µM)	0.125 µg/mL (≈ 0.316 µM)	0.06 µg/mL (≈ 0.152 µM)	64 µg/mL (≈ 162 µM)	2 µg/mL (≈ 5.06 µM)	1 µg/mL (≈ 2.53 µM)	–	0.186	64 µg/mL (≈ 162 µM)	4
Cc1c(N2CCCC(C)(C)C2)c(N)cc2c(=O)c(C(=O)O)cn(C3CC3)c12	1 µg/mL (≈ 2.71 µM)	0.5 µg/mL (≈ 1.35 µM)	16 µg/mL (≈ 43.3 µM)	0.5 µg/mL (≈ 1.35 µM)	16 µg/mL (≈ 43.3 µM)	0.5 µg/mL (≈ 1.35 µM)	1 µg/mL (≈ 2.71 µM)	0.5 µg/mL (≈ 1.35 µM)	0.5 µg/mL (≈ 1.35 µM)	> 128 µg/mL	16 µg/mL (≈ 43.3 µM)	8 µg/mL (≈ 21.7 µM)	–	1.132	64 µg/mL (≈ 173 µM)	6.17
Cc1c(N2CC3CCC2CC3)c(N)cc2c(=O)c(C(=O)O)cn(C3CC3)c12	1 µg/mL (≈ 2.72 µM)	4 µg/mL (≈ 10.9 µM)	4 µg/mL (≈ 10.9 µM)	0.03 µg/mL (≈ 0.0816 µM)	4 µg/mL (≈ 10.9 µM)	0.3 µg/mL (≈ 0.816 µM)	0.25 µg/mL (≈ 0.68 µM)	0.03 µg/mL (≈ 0.0816 µM)	0.03 µg/mL (≈ 0.0816 µM)	64 µg/mL (≈ 174 µM)	3 µg/mL (≈ 8.16 µM)	1 µg/mL (≈ 2.72 µM)	–	0.246	16 µg/mL (≈ 43.5 µM)	2.141
Cc1c(N2CCc3ccccc3C2)c(F)cc2c(=O)c(C(=O)O)cn(C3CC3)c12	0.03 µg/mL (≈ 0.0764 µM)	0.06 µg/mL (≈ 0.153 µM)	0.25 µg/mL (≈ 0.637 µM)	0.03 µg/mL (≈ 0.0764 µM)	4 µg/mL (≈ 10.2 µM)	0.03 µg/mL (≈ 0.0764 µM)	0.03 µg/mL (≈ 0.0764 µM)	0.03 µg/mL (≈ 0.0764 µM)	0.03 µg/mL (≈ 0.0764 µM)	4 µg/mL (≈ 10.2 µM)	0.25 µg/mL (≈ 0.637 µM)	2 µg/mL (≈ 5.1 µM)	3.14 µg/mL (≈ 8 µM)	0.046	4 µg/mL (≈ 10.2 µM)	0.451
CN1CCN(c2cc3c(cc2N)c(=O)c(C(=O)O)cn3C2CC2)CC1	4 µg/mL (≈ 11.7 µM)	0.25 µg/mL (≈ 0.73 µM)	32 µg/mL (≈ 93.5 µM)	2 µg/mL (≈ 5.84 µM)	0.25 µg/mL (≈ 0.73 µM)	0.03 µg/mL (≈ 0.0876 µM)	2 µg/mL (≈ 5.84 µM)	0.03 µg/mL (≈ 0.0876 µM)	2 µg/mL (≈ 5.84 µM)	64 µg/mL (≈ 187 µM)	0.25 µg/mL (≈ 0.73 µM)	8 µg/mL (≈ 23.4 µM)	–	4	4 µg/mL (≈ 11.7 µM)	0.642
Cc1c(N2CC(C)CC(C)C2)c(N)cc2c(=O)c(C(=O)O)cn(C3CC3)c12 (stereo unspecified)	0.06 µg/mL (≈ 0.162 µM)	0.125 µg/mL (≈ 0.338 µM)	1 µg/mL (≈ 2.71 µM)	0.03 µg/mL (≈ 0.0812 µM)	2 µg/mL (≈ 5.41 µM)	0.03 µg/mL (≈ 0.0812 µM)	0.06 µg/mL (≈ 0.162 µM)	0.06 µg/mL (≈ 0.162 µM)	0.03 µg/mL (≈ 0.0812 µM)	16 µg/mL (≈ 43.3 µM)	2 µg/mL (≈ 5.41 µM)	0.5 µg/mL (≈ 1.35 µM)	–	0.079	4 µg/mL (≈ 10.8 µM)	0.641

Continued, in another order:

MIC [1]	MIC [2]	MIC [4]	MIC [5]	MIC [6]	MIC [8]	MIC [9]	MIC [10]	MIC [11]	MIC [12]	MIC [14]	MIC [15]	IC50 [16]	Compound	Geometric mean [3]	MIC [7]	Geometric mean [13]
8 µg/mL (≈ 21.5 µM)	32 µg/mL (≈ 86.2 µM)	32 µg/mL (≈ 86.2 µM)	1 µg/mL (≈ 2.69 µM)	64 µg/mL (≈ 172 µM)	4 µg/mL (≈ 10.8 µM)	8 µg/mL (≈ 21.5 µM)	64 µg/mL (≈ 172 µM)	32 µg/mL (≈ 86.2 µM)	64 µg/mL (≈ 172 µM)	64 µg/mL (≈ 172 µM)	64 µg/mL (≈ 172 µM)	–	Cc1c(N2CCCCC2)c([N+](=O)[O-])cc2c(=O)c(C(=O)O)cn(C3CC3)c12	9.189	64 µg/mL (≈ 172 µM)	41.5
0.25 µg/mL (≈ 0.703 µM)	0.03 µg/mL (≈ 0.0844 µM)	2 µg/mL (≈ 5.63 µM)	0.06 µg/mL (≈ 0.169 µM)	1 µg/mL (≈ 2.81 µM)	0.03 µg/mL (≈ 0.0844 µM)	0.125 µg/mL (≈ 0.352 µM)	0.03 µg/mL (≈ 0.0844 µM)	0.03 µg/mL (≈ 0.0844 µM)	32 µg/mL (≈ 90 µM)	1 µg/mL (≈ 2.81 µM)	0.25 µg/mL (≈ 0.703 µM)	–	Cc1c(N2CCCC(C)C2)c(N)cc2c(=O)c(C(=O)O)cn(C3CC3)c12 (stereo unspecified)	0.162	4 µg/mL (≈ 11.3 µM)	0.414
2 µg/mL (≈ 4.77 µM)	64 µg/mL (≈ 153 µM)	4 µg/mL (≈ 9.54 µM)	0.25 µg/mL (≈ 0.596 µM)	64 µg/mL (≈ 153 µM)	4 µg/mL (≈ 9.54 µM)	4 µg/mL (≈ 9.54 µM)	64 µg/mL (≈ 153 µM)	64 µg/mL (≈ 153 µM)	64 µg/mL (≈ 153 µM)	64 µg/mL (≈ 153 µM)	64 µg/mL (≈ 153 µM)	–	Cc1c(N2CCc3ccccc3C2)c([N+](=O)[O-])cc2c(=O)c(C(=O)O)cn(C3CC3)c12	3.482	64 µg/mL (≈ 153 µM)	45.25
